In brackets after ≈: the same amount, converted by molar mass.
What was measured:
[1] = test system: Helicobacter pylori; experiment: Minimum Inhibitory concentration against Helicobacter pylori; type: functional
Outline: (§1)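 Whole-cell antimicrobial MIC against a reference American Type Culture Collection *H. pylori* strain, reported in μg/mL.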

[2] = molecular target: Dihydroorotate dehydrogenase (quinone), mitochondrial (Homo sapiens, UniProt Q02127); experiment: Inhibition of human dihydroorotate dehydrogenase (DHODase)
Dihydroorotate dehydrogenase (quinone), mitochondrial, sequence (Q02127 whole entry): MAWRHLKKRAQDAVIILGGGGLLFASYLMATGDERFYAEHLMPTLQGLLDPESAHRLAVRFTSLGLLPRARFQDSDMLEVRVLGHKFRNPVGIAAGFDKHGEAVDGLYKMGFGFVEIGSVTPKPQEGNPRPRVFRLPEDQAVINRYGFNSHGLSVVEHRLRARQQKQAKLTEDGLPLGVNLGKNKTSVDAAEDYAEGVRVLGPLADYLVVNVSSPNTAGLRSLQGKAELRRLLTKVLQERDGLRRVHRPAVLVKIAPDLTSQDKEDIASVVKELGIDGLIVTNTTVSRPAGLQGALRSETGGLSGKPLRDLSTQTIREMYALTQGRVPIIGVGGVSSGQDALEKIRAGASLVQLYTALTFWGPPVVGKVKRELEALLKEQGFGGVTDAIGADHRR

[3] = test system: Helicobacter pylori; experiment: Minimum inhibitory concentration measured against compound 13 resistant Helicobacter pylori isolate; type: functional
Outline: (§2)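 Spontaneously resistant H. pylori mutants were isolated by plating cells on the selecting pyrazole, with the same method for each of the two selecting agents. Each resistant isolate was then tested for MIC against the pyrazole not used to select it, as a cross-resistance check.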

[4] = Minimum inhibitory concentration measured against wild type.; type: functional; conditions: Helicobacter pylori; outline: as §1
[5] = test system: Helicobacter pylori; experiment: Minimum inhibitory concentration measured against compound 1 resistant Helicobacter pylori isolate; type: functional; outline: as §2

Row | Structure (SMILES) | MIC [1] | Ki [2] | MIC [3] | MIC [4] | MIC [5]
1 | CC(C)CNC(=O)c1cc(C(=O)NCc2ccccc2)nn1-c1ccc(Cl)cc1 | > 64 µg/mL | > 50 µM | – | – | –
2 | COc1ccc(-n2nc(C(=O)Nc3ccc(C(=O)N4CCCC4)cc3)cc2C(=O)NCc2ccccc2)cc1 | > 32 µg/mL | – | – | – | –
3 | O=C(NCc1cccnc1)c1cc(C(=O)Nc2ccc(N3CCCCC3)cc2)n(-c2ccc(Cl)cc2)n1 | 2 µg/mL (≈ 3.88 µM) | > 50 µM | – | – | –
4 | COc1ccc(-n2nc(C(=O)NCC(C)C)cc2C(=O)Nc2ccc(C(=O)N3CCCC3)cc2)cc1 | 64 µg/mL (≈ 131 µM) | > 50 µM | – | – | –
5 | COc1ccc(-n2nc(C(=O)NCc3cccnc3)cc2C(=O)Nc2ccccc2)cc1 | 0.5 µg/mL (≈ 1.17 µM) | > 50 µM | 24 µg/mL (≈ 56.1 µM) | 0.5 µg/mL (≈ 1.17 µM) | 32 µg/mL (≈ 74.9 µM)
6 | O=C(NCc1ccccc1)c1cc(C(=O)Nc2ccccc2)n(-c2ccc(Cl)cc2)n1 | 0.125 µg/mL (≈ 0.29 µM) | 50 µM | – | – | –
7 | Cc1ccc(CNC(=O)c2cc(C(=O)Nc3ccccc3)n(-c3ccc(Cl)cc3)n2)cc1 | 32 µg/mL (≈ 71.9 µM) | > 50 µM | – | – | –
8 | COc1ccc(-n2nc(C(=O)NC(c3ccccc3)c3ccccc3)cc2C(=O)NCc2ccccc2)cc1 | > 32 µg/mL | > 50 µM | – | – | –
9 | O=C(NCc1cccnc1)c1cc(C(=O)Nc2ccccc2)n(-c2ccc(Cl)cc2)n1 | 0.25 µg/mL (≈ 0.579 µM) | > 50 µM | – | – | –
10 | NC(=O)c1ccc(NC(=O)c2cc(C(=O)NCc3ccccc3)nn2-c2ccc(Cl)cc2)cc1 | 8 µg/mL (≈ 16.9 µM) | > 50 µM | – | – | –
11 | COc1ccc(-n2nc(C(=O)NCc3ccccc3)cc2C(=O)Nc2ccc(C(=O)N3CCCC3)cc2)cc1 | 3 µg/mL (≈ 5.73 µM) | > 50 µM | > 64 µg/mL | 3 µg/mL (≈ 5.73 µM) | > 64 µg/mL
12 | COc1ccc(-n2nc(C(=O)NCC3CCCO3)cc2C(=O)Nc2ccc(C(=O)N3CCCC3)cc2)cc1 (centres undefined) | > 32 µg/mL | > 50 µM | – | – | –
